In article PMC2808857 (Journal of clinical pharmacology, 2009):
Like-named read-outs stand apart in the source and are kept apart here.

Assays:
[1] = cited from earlier work
[2] = Population pharmacokinetic analysis
[3] = type: in vivo, human; conditions: for AUC / Cmax / T1/2 / Tmax / Urine excretion, %dose: mean (range); for Urine excretion, %dose: urine 0-24 hr
How it was run: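 Patients with refractory solid tumors took the capsule with water after overnight fasting. Plasma was drawn predose and at 0.5, 1, 2, 4, 6, 9, 12, 24, 32 and 48 h, then stored at −70°C. Drug was extracted into ethyl acetate and quantified by LC–ESI single-quadrupole MS (LLOQ 5 ng/ml). Parameters were noncompartmental per patient, with Cmax and Tmax as observed. Renal clearance = Ae,0–24/AUC0–24.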

[4] = test system: patients with refractory metastatic solid tumors; assay: Response to therapy; type: in vivo, human
How it was run: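 Patients with refractory metastatic solid tumors received oral test compound once daily (5–40 mg/day dose escalation), taken with water after overnight fasting. Dosing was initially continuous over 28-day cycles, then amended to 21 days on and 7 days off. Treatment continued until progression or toxicity. Measurable disease was assessed by RECIST, with radiographic studies at end of cycle 3 and every other cycle thereafter.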

[5] = 5 mg single oral dose, cycle 1 day 1, n=2
[6] = 10 mg single oral dose, cycle 1 day 1, n=6
[7] = 15 mg single oral dose, cycle 1 day 1, n=3
[8] = 20 mg single oral dose, cycle 1 day 1, n=9
[9] = 25 mg single oral dose, cycle 1 day 1, n=6
[10] = 30 mg single oral dose, cycle 1 day 1, n=8
[11] = 35 mg single oral dose, cycle 1 day 1, n=6
[12] = 40 mg single oral dose, cycle 1 day 1, n=3

(α -(3-aminophthalimido) glutarimide) [lenalidomide]
unchanged lenalidomide excreted into urine, fraction of dose ([1]; healthy volunteers): two thirds
increase of lenalidomide exposure in mild RI over normal function ([1]; patients with multiple myeloma): 56%
interpatient variability on total lenalidomide clearance ([2]; before inclusion of CLCr in the model): 70.6%
BSV of Tlag, Population Mean (95% CI) ([2]; final PopPK model): 30.0 (2.2 – 47.9) CV%
BSV of V/F, Population Mean (95% CI) ([2]; final PopPK model): 33.0 (1.0 – 48.0) CV%
BSV of ka, Population Mean (95% CI) ([2]; final PopPK model): 146 (95 – 184) CV%
Residual error, Population Mean (95% CI) ([2]; final PopPK model): 34.0 (26.9 – 40.0) CV%
Tlag, Population Mean (95% CI) ([2]; final PopPK model): 0.37 (0.30 – 0.43) hr
V/F, Population Mean (95% CI) ([2]; final PopPK model): 57.8 (49.4 – 66.2) L
ka, Population Mean (95% CI) ([2]; final PopPK model): 4.60 (0.66 – 8.54) 1/hr
CL/F, Mild RI, Population Mean (95% CI) ([2]; final PopPK model, 50 ≤ CLCr ≤ 80 mL/min): 136 (97 – 175) ml/min
CL/F, Normal renal function, Population Mean (95% CI) ([2]; final PopPK model, CLCr > 80 mL/min): 243 (193 – 297) ml/min
BSV of Tlag, Bootstrap Median (95% CI) ([2]; non-parametric bootstrap): 29.1 (4.5 – 65.1) CV%
BSV of V/F, Bootstrap Median (95% CI) ([2]; non-parametric bootstrap): 31.5 (14.5 – 52.4) CV%
BSV of ka, Bootstrap Median (95% CI) ([2]; non-parametric bootstrap): 143 (92 – 197) CV%
Residual error, Bootstrap Median (95% CI) ([2]; non-parametric bootstrap): 33.8 (27.4 – 40.9) CV%
Tlag, Bootstrap Median (95% CI) ([2]; non-parametric bootstrap): 0.37 (0.25 – 0.43) hr
V/F, Bootstrap Median (95% CI) ([2]; non-parametric bootstrap): 57.8 (51.3 – 66.7) L
ka, Bootstrap Median (95% CI) ([2]; non-parametric bootstrap): 4.67 (2.52 – 9.19) 1/hr
CL/F, Mild RI, Bootstrap Median (95% CI) ([2]; non-parametric bootstrap, 50 ≤ CLCr ≤ 80 mL/min): 136 (103 – 178) ml/min
CL/F, Normal renal function, Bootstrap Median (95% CI) ([2]; non-parametric bootstrap, CLCr > 80 mL/min): 243 (202 – 297) ml/min
dose-normalized AUC ([2]; patients with normal renal function): 75 ng·h/ml per mg
dose-normalized AUC ([2]; renally impaired subjects (mild RI)): 167 ng·h/ml per mg
AUC [3, 5]: 302 (257, 346) ng·hr/ml
Cmax [3, 5]: 80 (66, 93) ng/ml
T1/2 [3, 5]: 2.7 (2.1, 3.3) hr
Tmax [3, 5]: 0.75 (0.5, 1) hr
AUC [3, 6]: 571 (256–1415) ng·hr/ml
Cmax [3, 6]: 107 (59–163) ng/ml
T1/2 [3, 6]: 3.1 (2.4–4.2) hr
Tmax [3, 6]: 1 (0.5– 4) hr
AUC [3, 7]: 1090 (712–1391) ng·hr/ml
Cmax [3, 7]: 195 (174–224) ng/ml
Tmax [3, 7]: 2 (1–4) hr
AUC [3, 8]: 1901 (239–4093) ng·hr/ml
Cmax [3, 8]: 343 (64–621) ng/ml
T1/2 [3, 8]: 3.1 (1.9–7.8) hr
Tmax [3, 8]: 1 (0.5–6.1) hr
AUC [3, 9]: 3820 (1081–11363) ng·hr/ml
Cmax [3, 9]: 451 (311–631) ng/ml
T1/2 [3, 9]: 5.3 (1.6–15.9) hr
Tmax [3, 9]: 1.5 (0.5–8.9) hr
AUC [3, 10]: 4040 (844–15445) ng·hr/ml
Cmax [3, 10]: 593 (69–1315) ng/ml
T1/2 [3, 10]: 4.0 (3.2–14.2) hr
Tmax [3, 10]: 1.5 (0.5–6) hr
Urine excretion, %dose ([3]; 30 mg single oral dose, n=3): 47.0 (36.3–62.0) %dose
AUC [3, 11]: 5309 (3172–7062) ng·hr/ml
Cmax [3, 11]: 782 (594–969) ng/ml
T1/2 [3, 11]: 6.7 (3.7–14.5) hr
Tmax [3, 11]: 1 (0.5–4) hr
Urine excretion, %dose ([3]; 35 mg single oral dose, n=4): 54.6 (48.3–63.1) %dose
AUC [3, 12]: 3926 (3281–4656) ng·hr/ml
Cmax [3, 12]: 842 (648–1002) ng/ml
T1/2 [3, 12]: 4.1 (1.8–6.2) hr
Tmax [3, 12]: 1 (0.75–2) hr
Urine excretion, %dose ([3]; 40 mg single oral dose, n=2): 44.9 (43.8, 46.0) %dose
CL/F_renal as share of the total clearance ([3]; 9 patients): about 50%
amount of unchanged lenalidomide excreted into urine for 24 hours ([3]; 30-40 mg dose groups): 45–55 % of dose
mean half-life (T1/2) ([3]; across all doses 5-40 mg, oral): 3.9 h
time of peak plasma concentration ([3]; after single oral administration): around 1 hour
median time on-study of patients with stable disease ([4]; 12 patients, range 4 – 11): 5 months
complete or partial response ([4]; 44 evaluable patients): No complete or partial response was noted
